Measured values gathered from unrelated publications.
Lines come from different studies, so protocols differ.
Target: Serine/threonine-protein kinase VRK1 (VRK1, Homo sapiens, UniProt Q99986)
Residues used in one study (Q99986 1-396): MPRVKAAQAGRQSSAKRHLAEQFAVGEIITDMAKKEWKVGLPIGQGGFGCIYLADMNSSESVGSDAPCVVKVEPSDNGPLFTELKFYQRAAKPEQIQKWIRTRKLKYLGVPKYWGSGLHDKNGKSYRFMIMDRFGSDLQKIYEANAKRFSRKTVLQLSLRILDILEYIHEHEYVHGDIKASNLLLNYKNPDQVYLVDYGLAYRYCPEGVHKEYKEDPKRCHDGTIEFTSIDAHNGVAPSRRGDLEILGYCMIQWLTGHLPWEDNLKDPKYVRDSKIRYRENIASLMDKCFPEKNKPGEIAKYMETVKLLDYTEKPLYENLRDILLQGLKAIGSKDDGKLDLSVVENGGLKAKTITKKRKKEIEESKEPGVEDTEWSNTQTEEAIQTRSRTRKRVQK

SMILES | observed | mode | method | tested at | quantity | result
Cn1c2c(Cl)c(Cl)ccc2c2cn[nH]c(=O)c21 | thermal stability | – | DSF | 10 µM | ΔTm | 0 °C
O=C(Nc1cnn(-c2csc(C(=O)NC3COC3)c2)c1)Nc1c(F)cccc1Cl | enzyme activity | inhibitor | – | 5 µM | remaining activity | 91.9%
CN1CC(Oc2cnc(C#N)cc2-c2ccn3nc(NC(=O)C4CC4)cc3c2)C1 | enzyme activity | inhibitor | – | 1 µM | inhibition | -1%
CC(C)(C)c1nc2c(s1)c1nc(N)ncc1c1ccc(NS(=O)(=O)c3c(F)cccc3F)c(F)c12 | enzyme activity | inhibitor | radiometric | 1 µM | remaining activity | 82%
COc1cc(Cl)c(C(=O)N[C@@H](CN[C@H]2CC[C@@H](N)CC2)Cc2ccc(C#N)cc2)cc1-c1ccc(CN[C@H](C)c2ccc(C)cc2)o1 | enzyme activity | inhibitor | – | 1 µM | remaining activity | 93%
CC(C)(O)[C@H]1CC[C@H](Nc2ccc3ncc(-c4cccc(C(F)(F)F)c4)n3n2)CC1 | enzyme activity | inhibitor | – | 1 µM | remaining activity | 74.9%
O=C1Nc2ccc(Cl)cc2C1=Cc1cc(Cl)c(O)c(Cl)c1 | cell-free assay | – | – | 0.5 µM | remaining signal | 80.6%
N#CC1c2c([nH]c3c(Cl)c(Cl)ccc23)C(=O)NC12CCCCC2 (racemic) | thermal stability | – | DSF | 10 µM | ΔTm | 0.1 °C
O=C(Nc1cnn(-c2csc(C(=O)NC3COC3)c2)c1)Nc1ccccc1Cl | enzyme activity | inhibitor | – | 5 µM | remaining activity | 109%
CN1CCC2(CC1)NC(=O)c1c(c3ccc(Cl)c(Cl)c3n1C)C2C#N (racemic) | thermal stability | – | DSF | 10 µM | ΔTm | 0 °C
CC(C)(C)c1nc(-c2cccc(NS(=O)(=O)c3c(F)cccc3F)c2F)c(-c2ccnc(N)n2)s1 | enzyme activity | inhibitor | radiometric | 1 µM | remaining activity | 77%
